Calls of active or inactive are those of the source. No cut-off for these calls is given here.
What was measured:
[1] = tested on: Pseudomonas aeruginosa; test: Competitive inhibition of Pseudomonas aeruginosa 101/1477 IMP-1 expressed in Escherichia coli BL21(DE3) using benzylpenicillin as substrate assessed as residual activity measured for 5 mins by UV multiplate spectrophotometry
Method in brief: (§1)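 IMP-1 lacking the first 21 signal-peptide residues, expressed and purified by a previously published protocol. Kinetic assays were run at pH 7 and read out as residual enzyme activity. The chromogenic cephalosporin CENTA was not used as substrate because thiol inhibitors react with it.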

[2] = tested on: Pseudomonas aeruginosa; test: Uncompetitive inhibition of Pseudomonas aeruginosa 101/1477 IMP-1 expressed in Escherichia coli BL21(DE3) using benzylpenicillin as substrate assessed as residual activity measured for 5 mins by UV multiplate spectrophotometry; method in brief: as §1
[3] = tested on: Enterobacter cloacae; test: Inhibition of IMP-4 in Enterobacter cloacae ECL1 assessed as reduction of imipenem MIC at 50 mM relative to control
[4] = tested on: Enterobacter cloacae; test: Inhibition of IMP-4 in Enterobacter cloacae ECL2 co-expressing TEM1 assessed as reduction in imipenem MIC at 50 mM
[5] = tested on: Escherichia coli BL21; test: Inhibition of IMP-1 in Escherichia coli BL21 assessed as imipenem MIC at 50 mM (reference value: 2 ug/ml)
[6] = tested on: Enterobacter cloacae; test: Inhibition of IMP-4 in Enterobacter cloacae ECL1 assessed as imipenem MIC at 50 mM (reference value: 1.5 ug/ml)
[7] = tested on: Enterobacter cloacae; test: Inhibition of IMP-4 in Enterobacter cloacae ECL2 co-expressing TEM1 assessed as imipenem MIC at 50 mM (reference value: 0.5 ug/ml)
[8] = tested on: Escherichia coli BL21; test: Inhibition of IMP-1 in Escherichia coli BL21 assessed as reduction of imipenem MIC at 50 mM relative to control
[9] = Competitive inhibition of IMP-1 (unknown origin)

Compound | Kic [1] [µM] | Kiuc [2] [mM] | also measured
O=C(CCS)N[C@@H](Cc1ccccc1)C(=O)O | 1.45 | 0.0602 | –
O=C(CCCS)N[C@@H](Cc1c[nH]c2ccccc12)C(=O)O | 8.62 | > 1 | –
O=C(CS)N[C@@H](Cc1ccc(OCc2ccccc2)cc1)C(=O)O | 0.086 | > 1 | fold change (FC) [3]: 3.9; inhibition [4]: inactive; MIC [5]: 0.38 µg/mL; MIC [6]: 0.38 µg/mL; MIC [7]: 0.5 µg/mL; fold change (FC) [8]: 5.2
O=C(CCS)N[C@H](Cc1ccccc1)C(=O)O | – | – | Ki [9]: 88 nM
O=C(CCS)N[C@@H](Cc1c[nH]c2ccccc12)C(=O)O | 5.02 | > 1 | –
CC(=O)SCC(=O)O | 0.32 | 0.00264 | –
O=C(CS)N[C@@H](Cc1c[nH]c2ccccc12)C(=O)O | 0.47 | > 1 | –
O=C(CCS)N[C@@H](Cc1ccc(OCc2ccccc2)cc1)C(=O)O | 9.39 | > 1 | –
O=C(CCCS)N[C@@H](Cc1ccc(OCc2ccccc2)cc1)C(=O)O | 5.85 | > 1 | –
O=C(CCCS)N[C@@H](Cc1ccccc1)C(=O)O | 2.82 | > 1 | –

The next lines start with results.

Kic [1] [µM] | Kiuc [2] [mM] | Compound | also measured
5.18 | > 1 | O=C(CCS)N[C@@H](Cc1ccc(O)cc1)C(=O)O | –
5.63 | > 1 | O=C(CCCS)N[C@@H](Cc1ccc(O)cc1)C(=O)O | –
4.55 | > 1 | O=C(CS)N[C@@H](Cc1ccc(O)cc1)C(=O)O | –
0.25 | > 1 | O=C(CS)N[C@@H](Cc1ccccc1)C(=O)O | –

— ChEMBL document CHEMBL3792368, “Design, synthesis, and in vitro and biological evaluation of potent amino acid-derived thiol inhibitors of the metallo-β-lactamase IMP-1” (Eur J Med Chem, 2016)
